# From ChEMBL document CHEMBL3860061, “A Novel Parkinson's Disease Drug Candidate with Potent Anti-neuroinflammatory Effects through the Src Signaling Pathway” (J Med Chem, 2016)
# Activity calls are given as the source filed them. No cut-off for these calls is given here.
# Assays:
# [1] = target: Proto-oncogene tyrosine-protein kinase Src (Mus musculus, UniProt P05480); assay: Inhibition of Src in mouse BV2 cells assessed as suppression of LPS-induced NO release preincubated for 1 hr followed by LPS addition measured after 24 hrs by Griess assay; type: cell-based, BV-2
# How it was run: (§1)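 BV-2 cells in DMEM/10% FBS, plated at 5×10^3 per well. After 24 h, treated at 100, 50, 10, 5, 1 and 0.1 µM; 1 h later LPS 300 ng/mL added. After another 24 h, nitrite in the medium measured by Griess assay.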
# [2] = target: Proto-oncogene tyrosine-protein kinase Src (Mus musculus) (UniProt P05480); assay: Inhibition of Src signaling pathway in mouse BV2 cells assessed as suppression of LPS-induced NO release at […] preincubated for 1 hr followed by LPS addition measured after 24 hrs relative to control by Griess assay; type: cell-based; conditions: BV-2
# [3] = AUC (0 to infinity) in ICR mouse brain at 50 mg/kg, ig up to 8 hrs by LC/MS/MS analysis; type: ADME, organism-based; design: dose 50 mg/kg, route […], time infinity; conditions: in vivo, po, BLD = below limit of detection
# How it was run: (§2)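 Male ICR mice (22–25 g), fasted 16 h, single intragastric dose of 50 mg/kg. Blood and brain sampled at 5, 15, 30 min and 1, 2, 4, 8 h after decapitation. Plasma spun 4000 rpm 5 min; brain homogenised in saline and spun. Extracts run by LC/MS/MS on C18 columns at 30 °C, isocratic 70% acetonitrile (1% TFA)/30% water, 0.2 mL/min. Mean ± SD, n = 6.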
# [4] = target: Proto-oncogene tyrosine-protein kinase Src (Rattus norvegicus) (UniProt Q9WUD9); assay: Inhibition of Src in Sprague-Dawley rat primary mixed mesecephalic neuron/glial cells assessed as suppression of LPS-induced microglia activation by measuring Iba-1 expression at 10 uM preincubated for 1 hr followed by LPS challenge measured after 24 hrs
# [5] = Cmax in ICR mouse brain at 50 mg/kg, ig up to 8 hrs by LC/MS/MS analysis; type: ADME, organism-based; design: dose 50 mg/kg, route […]; conditions: in vivo, po, BLD = below limit of detection; how it was run: as §2
# [6] = AUC (0 to infinity) in ICR mouse blood at 50 mg/kg, ig up to 8 hrs by LC/MS/MS analysis; type: ADME, organism-based; design: dose 50 mg/kg, route […], time infinity; conditions: in vivo, po; how it was run: as §2
# [7] = Half life in ICR mouse blood at 50 mg/kg, ig up to 8 hrs by LC/MS/MS analysis; type: ADME, organism-based; conditions: po; how it was run: as §2
# [8] = target: Proto-oncogene tyrosine-protein kinase Src (Mus musculus) (UniProt P05480); assay: Inhibition of Src signaling pathway in mouse BV2 cells assessed as suppression of LPS-induced NO release at 0.1 to 100 uM preincubated for 1 hr followed by LPS addition measured after 24 hrs relative to control by Griess assay; type: cell-based; conditions: BV-2; how it was run: as §1
# [9] = target: Proto-oncogene tyrosine-protein kinase Src (Rattus norvegicus) (UniProt Q9WUD9); assay: Inhibition of Src in Sprague-Dawley rat primary mixed mesecephalic neuron/glial cells assessed as suppression of LPS-induced TNFalpha expression at 10 uM preincubated for 1 hr followed by LPS challenge measured after 5 hrs by ELISA
# How it was run: (§3)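 Mixed mesencephalic neuron/glia cultures from E14 Sprague-Dawley rats, used at 7 days. Agent at 10 µM added 1 h before LPS 100 ng/mL; IL-1β and TNF-α in medium measured by ELISA after 5 h, n = 6.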
# [10] = Drug uptake in ICR mouse plasma at 50 mg/kg, ig after 5 mins by LC/MS/MS analysis; type: ADME, organism-based; conditions: in vivo, po
# [11] = Cmax in ICR mouse blood at 50 mg/kg, ig up to 8 hrs by LC/MS/MS analysis; type: ADME, organism-based; design: dose 50 mg/kg, route […]; conditions: po; how it was run: as §2
# [12] = target: Proto-oncogene tyrosine-protein kinase Src (Rattus norvegicus) (UniProt Q9WUD9); assay: Inhibition of SRC in Sprague-Dawley rat primary mixed mesecephalic neuron/glial cells assessed as protection against LPS-induced dopaminergic neuro-toxicity by measuring TH expression at 10 uM preincubated for 1 hr followed by LPS challenge measured after 7 days by Western blot analysis
# How it was run: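 Mixed mesencephalic neuron/glia cultures from E14 Sprague-Dawley rats, used at 7 days. Agent at 10 µM added 1 h before LPS 100 ng/mL; TH measured by Western blot after 7 days, n = 4.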
# [13] = target: Proto-oncogene tyrosine-protein kinase Src (Rattus norvegicus) (UniProt Q9WUD9); assay: Inhibition of Src in Sprague-Dawley rat primary mixed mesecephalic neuron/glial cells assessed as suppression of LPS-induced IL-1beta expression at 10 uM preincubated for 1 hr followed by LPS challenge measured after 5 hrs by ELISA; how it was run: as §3
# [14] = target: Voltage-gated inwardly rectifying potassium channel KCNH2 (Homo sapiens, UniProt Q12809); assay: Inhibition of human ERG by whole cell voltage clamp assay
# How it was run: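 Whole-cell voltage clamp. Internal solution: KCl 130 mM, MgCl2 1 mM, EGTA 5 mM, ATP-Mg 5 mM, HEPES 10 mM, pH 7.2. Bath: NaCl 137, CaCl2 1.8, KCl 4, MgCl2 1, glucose 5, HEPES 10 mM, pH 7.4. From a holding potential of −70 mV, 2-s steps to 50 mV in 10 mV increments every 15 s; tail current recorded on a 2-s step from +50 to −40 mV.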
# Mus musculus [15] = assay: Nephrotoxicity in ICR mouse at 1000 mg/kg administered through oral gavage for 14 consecutive days; type: toxicity, organism-based; conditions: in vivo
# How it was run: (§4)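 Mice dosed by oral gavage at 250, 500 and 1000 mg/kg for 14 consecutive days. General condition monitored throughout; liver and kidney clinical chemistry assessed.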
# [16] = Toxicity in ICR mouse assessed as mortality administered through oral gavage; type: organism-based; conditions: in vivo
# Mus musculus [17] = assay: Hepatotoxicity in ICR mouse at 1000 mg/kg administered through oral gavage for 14 consecutive days; type: toxicity, organism-based; conditions: in vivo; how it was run: as §4
# Sequence of Proto-oncogene tyrosine-protein kinase Src (P05480 2-535 limits assumed): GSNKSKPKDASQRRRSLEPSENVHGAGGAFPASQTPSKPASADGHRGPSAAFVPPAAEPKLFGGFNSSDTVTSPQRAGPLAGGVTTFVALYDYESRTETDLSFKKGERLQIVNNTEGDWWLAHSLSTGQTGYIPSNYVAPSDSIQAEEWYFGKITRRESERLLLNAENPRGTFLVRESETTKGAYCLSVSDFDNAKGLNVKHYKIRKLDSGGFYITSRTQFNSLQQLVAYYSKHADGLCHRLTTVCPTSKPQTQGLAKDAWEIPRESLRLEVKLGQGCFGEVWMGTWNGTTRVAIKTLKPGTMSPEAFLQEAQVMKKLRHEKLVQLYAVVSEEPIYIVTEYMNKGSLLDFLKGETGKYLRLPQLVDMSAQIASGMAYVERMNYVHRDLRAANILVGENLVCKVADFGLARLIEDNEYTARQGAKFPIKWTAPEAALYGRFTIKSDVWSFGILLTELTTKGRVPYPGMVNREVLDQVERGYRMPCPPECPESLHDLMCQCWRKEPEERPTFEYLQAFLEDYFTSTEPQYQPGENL
# Sequence of Proto-oncogene tyrosine-protein kinase Src (Mus musculus) (P05480 2-535 limits assumed): as above
# Sequence of Proto-oncogene tyrosine-protein kinase Src (Rattus norvegicus) (Q9WUD9 2-536 limits assumed): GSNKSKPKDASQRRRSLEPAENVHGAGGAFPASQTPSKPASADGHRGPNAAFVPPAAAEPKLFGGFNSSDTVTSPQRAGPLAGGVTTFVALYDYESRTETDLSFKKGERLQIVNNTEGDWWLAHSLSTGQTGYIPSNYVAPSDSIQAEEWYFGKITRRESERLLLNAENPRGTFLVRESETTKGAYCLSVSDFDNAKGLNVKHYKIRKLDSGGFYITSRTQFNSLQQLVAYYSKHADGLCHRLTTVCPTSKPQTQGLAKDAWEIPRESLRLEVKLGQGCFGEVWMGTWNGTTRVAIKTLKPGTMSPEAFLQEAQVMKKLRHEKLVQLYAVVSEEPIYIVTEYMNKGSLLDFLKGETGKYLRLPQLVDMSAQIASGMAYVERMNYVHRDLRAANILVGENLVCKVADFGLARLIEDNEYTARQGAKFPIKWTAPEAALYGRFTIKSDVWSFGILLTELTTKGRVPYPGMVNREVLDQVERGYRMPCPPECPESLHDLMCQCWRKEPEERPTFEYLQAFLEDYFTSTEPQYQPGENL
# Sequence of Voltage-gated inwardly rectifying potassium channel KCNH2 (Q12809 whole entry): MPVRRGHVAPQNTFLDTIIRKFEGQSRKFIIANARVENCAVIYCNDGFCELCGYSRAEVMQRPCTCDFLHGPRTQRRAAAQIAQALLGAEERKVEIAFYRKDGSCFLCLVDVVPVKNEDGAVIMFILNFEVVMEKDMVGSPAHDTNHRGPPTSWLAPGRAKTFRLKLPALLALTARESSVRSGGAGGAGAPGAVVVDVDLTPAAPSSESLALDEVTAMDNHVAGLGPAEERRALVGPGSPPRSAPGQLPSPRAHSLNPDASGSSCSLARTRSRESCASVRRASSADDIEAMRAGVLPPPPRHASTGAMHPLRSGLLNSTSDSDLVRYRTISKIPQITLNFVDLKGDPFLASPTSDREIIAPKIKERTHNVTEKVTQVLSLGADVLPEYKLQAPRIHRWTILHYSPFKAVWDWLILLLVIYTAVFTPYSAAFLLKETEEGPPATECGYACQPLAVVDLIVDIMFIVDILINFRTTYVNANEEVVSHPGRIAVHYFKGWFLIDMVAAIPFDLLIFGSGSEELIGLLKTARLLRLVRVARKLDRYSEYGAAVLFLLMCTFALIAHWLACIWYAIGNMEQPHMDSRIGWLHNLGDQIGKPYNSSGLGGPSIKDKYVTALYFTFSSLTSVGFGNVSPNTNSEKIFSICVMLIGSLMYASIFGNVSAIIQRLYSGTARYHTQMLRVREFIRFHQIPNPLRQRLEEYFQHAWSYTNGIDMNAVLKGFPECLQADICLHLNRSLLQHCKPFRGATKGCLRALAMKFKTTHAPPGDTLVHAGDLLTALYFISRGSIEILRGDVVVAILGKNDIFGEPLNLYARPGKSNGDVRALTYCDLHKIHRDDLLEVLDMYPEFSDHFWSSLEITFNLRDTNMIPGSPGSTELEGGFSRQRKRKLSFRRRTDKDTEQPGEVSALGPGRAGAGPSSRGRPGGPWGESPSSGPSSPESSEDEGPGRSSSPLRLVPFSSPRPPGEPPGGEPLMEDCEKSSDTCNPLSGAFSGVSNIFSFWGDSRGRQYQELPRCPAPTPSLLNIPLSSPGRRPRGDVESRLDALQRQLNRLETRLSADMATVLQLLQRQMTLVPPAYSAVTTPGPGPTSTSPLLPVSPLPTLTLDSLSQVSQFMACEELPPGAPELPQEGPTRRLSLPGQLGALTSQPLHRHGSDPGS
SMILES,IC50 [1],other results
CN(CCCC(=O)c1c(O)cc(O)cc1O)C1CCCCC1,54.8 µM,
COc1ccc(C(=O)CC(C)C)c(OCC(O)CNC(C)C)c1 (stereo not given),,inhibition [2]: < 50%
COc1cc(OC)c(C(=O)CN2CCCCC2)c(OC)c1,24.9 µM,
O=C(CCCN1CCN(c2cccc(Cl)c2)CC1)c1c(O)cc(O)cc1O,,inhibition [2]: < 50%
COc1cc(OC)c(C(=O)CN2CCOCC2)c(OC)c1,32.4 µM,
COc1cc(OC)c(CN[C@@H](Cc2ccccc2)C(=O)O)c(OC)c1,,inhibition [2]: < 50%
COc1cc(O)c(C(=O)CC(C)C)c(OC)c1,51.5 µM,
CC(C)CC(=O)c1c(O)cc(O)cc1OC[C@H](O)CNC(C)C,,inhibition [2]: < 50%
COc1cc(OC)c(C(=O)CC(C)C)c(OC[C@H](O)CNC(C)(C)C)c1,,inhibition [2]: < 50%
CC(C)CC(=O)c1c(O)cc(O)cc1OC[C@@H](O)CNC(C)C,,inhibition [2]: < 50%
COc1cc(OC)c(CN[C@@H](Cc2cnc[nH]2)C(=O)O)c(OC)c1,,inhibition [2]: < 50%
CCCCNC(=O)c1c(O)cc(O)cc1O,37.1 µM,
COc1ccc(C(=O)CC(C)C)c(OC[C@H](O)CNC(C)(C)C)c1,28.2 µM,
CCCCC(=O)c1c(O)cc(O)cc1O,11.2 µM,
COc1cc(OC)c(CNC(C)C)c(OC)c1,,inhibition [2]: < 50%
COc1cc(OC)c(CNCC(=O)O)c(OC)c1,,inhibition [2]: < 50%
COc1cc(OC)c(C(=O)CC(C)C)c(OC[C@H](O)CNC(C)C)c1,41.3 µM,
COc1cc(OC)c(C(=O)CN2CCN(C)CC2)c(OC)c1,95.3 µM,
"CC(=O)c1c(O)cc(O)cc1O [2,4,6-TRIHYDROXYACETOPHENONE]",195 µM,
COc1cc(OC)c(C(=O)CC(C)C)c(OC[C@@H](O)CNC(C)C)c1,138 µM,
COc1cc(O)cc(O)c1C(=O)CC(C)C,5.8 µM,inhibition [4]: Active; inhibition (INH) [14]: Active; inhibition [9]: Active; Activity (Mus musculus [15]): Toxic; LD50 [16]: 2000 mg/kg; Activity (Mus musculus [17]): Toxic; Drug uptake [10]: Active; inhibition [12]: Active; inhibition [13]: Active

# Now from value to molecule, other results behind:
IC50 [1],SMILES,other results
25.6 µM,COc1ccc(C(=O)CC(C)C)c(OC[C@@H](O)CNC(C)C)c1,
75 µM,COc1cc(OC)c(C(=O)CC(C)C)c(OCC(O)CNC(C)(C)C)c1 (stereo not given),
113 µM,COc1ccc(C(=O)CC(C)C)c(O)c1,
40.9 µM,COc1ccc(C(=O)CC(C)C)c(OC[C@H](O)CNC(C)C)c1,
22.7 µM,CCN1CCN(CC(=O)c2c(OC)cc(OC)cc2OC)CC1,
8.4 µM,COc1cc(OC)c(CN[C@@H](CCC(=O)O)C(=O)O)c(OC)c1,AUC [3]: Bld; inhibition [4]: Active; Cmax [5]: Bld; AUC [6]: 3195.1 µg·L·h; half-life [7]: 1.1 h; inhibition [8]: Active; inhibition [9]: Active; Drug uptake [10]: Active; Cmax [11]: 1640 ng/mL; inhibition [12]: Active; inhibition [13]: Active
53.8 µM,COc1ccc(C(=O)CC(C)C)c(OC[C@@H](O)CNC(C)(C)C)c1,
138 µM,COc1ccc(C(=O)CC(C)C)c(OCC(O)CNC(C)(C)C)c1 (stereo not given),
92.6 µM,CC(C)NC(=O)c1c(O)cc(O)cc1O,
37.3 µM,CC(C)CC(=O)c1c(O)cc(O)cc1OC[C@H](O)CNC(C)(C)C,
50.6 to 50.7 µM,CC(C)CC(=O)c1c(O)cc(O)cc1O,
24.1 µM,CC(C)CC(=O)c1c(O)cc(O)cc1OC[C@@H](O)CNC(C)(C)C,
8.5 µM,CC(C)CC(=O)c1c(O)cc(O)cc1OCc1c(-c2ccccc2)no[n+]1[O-],inhibition [4]: Active; inhibition [9]: Active; Drug uptake [10]: Active; inhibition [12]: Active; inhibition [13]: Active
74 µM,CC(C)CC(=O)c1c(O)cc(O)cc1OCC(O)CNC(C)C (stereo not given),
11.1 µM,COc1cc(OC)c(C(=O)CC(C)C)c(OC)c1,
14.4 µM,COc1cc(OC)c(CN[C@@H](CC(=O)O)C(=O)O)c(OC)c1,inhibition [8]: Active
39.1 µM,COc1cc(OC)c(CN[C@@H](C)C(=O)O)c(OC)c1,
21.7 µM,CC(C)CC(=O)c1c(O)cc(O)cc1OCC(O)CNC(C)(C)C (stereo not given),
84.8 µM,COc1cc(OC)c(C(=O)CC(C)C)c(OCC(O)CNC(C)C)c1 (stereo not given),
90.7 µM,CC(C)CC(=O)c1ccc(O)cc1,
11.2 µM,COc1cc(OC)c(C(=O)CC(C)C)c(OC[C@@H](O)CNC(C)(C)C)c1,
2.2 µM,COc1cc(/C=C/C(=O)CC(=O)/C=C/c2ccc(O)c(OC)c2)ccc1O [CURCUMIN],
182 µM,O=C(CCCN1CCCCC1)c1c(O)cc(O)cc1O,
